Compound activity from PubChem.
Hits are enriched below; roughly 1.6% of the tested compounds scored in any of these assays.
NR1D1 modulator = Rev-erb alpha (human) modulation. Rev-erbα–FITC-DNA binding, fluorescence polarization, 90 min. activity, % at 10 µM. 370,000 tested, 0.79% active. AID 1259318;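 active means activity above about 14%, limit read from the data; passing the limit was not always enough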
PG9 binder = binds the HIV-1 gp120 antibody PG9. TR-FRET gp120-PG9 antibody binding. inhibition, % at 6.7 µM. 360,000 tested, 0.43% active; in the data active means inhibition above about 8.5%
NR2E3 ag-1 = human photoreceptor-specific nuclear receptor agonism. CHO-S Gal4-NCOR/VP16-NR2E3 two-hybrid, luciferase. inhibition of corepressor binding, % at 3.98 µM. 360,000 tested, 0.35% active. AID 602229;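 active means inhibition above the mean of all tested compounds plus 3 SD, cut at about 70% in these data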;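 further: higher means lower luciferase signal from less NR2E3 corepressor binding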
Target sequence (Q9Y5X4 whole entry, looked up, the tested form may be a part): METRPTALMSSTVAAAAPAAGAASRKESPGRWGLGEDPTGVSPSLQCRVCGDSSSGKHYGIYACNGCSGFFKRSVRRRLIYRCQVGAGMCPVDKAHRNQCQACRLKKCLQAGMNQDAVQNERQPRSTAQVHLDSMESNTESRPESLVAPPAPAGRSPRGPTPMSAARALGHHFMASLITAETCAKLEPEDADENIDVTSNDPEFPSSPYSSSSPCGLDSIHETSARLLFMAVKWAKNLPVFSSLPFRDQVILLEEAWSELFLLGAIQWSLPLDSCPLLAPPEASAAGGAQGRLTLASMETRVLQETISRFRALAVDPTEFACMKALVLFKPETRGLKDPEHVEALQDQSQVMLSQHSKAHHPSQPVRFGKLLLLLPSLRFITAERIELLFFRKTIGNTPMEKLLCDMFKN
VLA-4 inh = inhibition in a human VLA-4 binding assay. inhibition, % (about 7 µM as worked out from the volumes in the protocol). AID 2557. P13612. VLA-4 expressing cells, ligand binding flow cytometry. 330,000 tested, 0.2% active; in the data active means inhibition above about 50%
NR2E3 ag-2 = agonists of human nuclear receptor NR2E3; Q9Y5X4; GST-NR2E3/biotin-RetCOR TR-FRET, 1536-well; inhibition of corepressor binding, % at 4.78 µM; 320,000 tested, 0.12% active; AID 2300;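 active means percent inhibition above the cutoff of mean plus 3 SD of all tested compounds, set per screening campaign, cut at about 20% in these data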
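Material: NR2E3–RetCOR corepressor complex / Incubation: Compound–protein incubation for 5 h at 4 °C / Dosing: compound at 4.8 µM, single dose / Detection: time-resolved FRET / Benchmarks: high control biotin, low control 0.6% DMSO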
NR2E3 ag confirm = confirmation of human NR2E3 agonists | shares compounds with NR2E3 ag-1 | CHO-S mammalian two-hybrid NR2E3-NCOR, luciferase luminescence | inhibition, % at 3.98 µM | 2,300 tested, 51% active | AID 624378;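 active means average inhibition above a cutoff equal to the mean inhibition of all tested compounds plus one SD, cut at about 70% in these data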
GAL4-VP16 luc = GAL4-VP16 reporter inhibition in NR2E3 agonist counterscreen. shares compounds with NR2E3 ag-1. CHO-S GAL4-VP16 luciferase reporter, luminescence. inhibition, % at 3.98 µM. 2,300 tested, 29% active. AID 624379;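 active means mean inhibition above a cutoff equal to the average over all tested compounds plus one standard deviation, cut at about 70% in these data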;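 further: luciferase from a UAS reporter driven by GAL4-VP16 transactivation; higher means less reporter light so more repression of VP16 activity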
Numbers stand for hits; 0 = inactive; - = no result shown.

SMILES	NR1D1 modulator	PG9 binder	NR2E3 ag-1	VLA-4 inh	NR2E3 ag-2	NR2E3 ag confirm	GAL4-VP16 luc
Cc1c(CCCN)c2ccccc2n1Cc1ccccc1	0	0	0	0	0	0	0
Cc1cc(C)c(C#N)c(Oc2ccc(O)cc2)n1	0	0	0	0	0	-	-
Cc1nc2sccn2c1-c1csc(NCc2ccccc2)n1	0	0	0	0	0	86	71
O=S(=O)(c1ccccc1)N1CCC(n2nnc3cc(F)ccc32)CC1	0	0	0	0	0	-	-
CC(=O)OC[C@H]1O[C@@](COC(C)=O)(O[C@H]2O[C@H](COC(C)=O)[C@@H](OC(C)=O)[C@H](OC(C)=O)[C@H]2OC(C)=O)[C@@H](OC(C)=O)[C@@H]1OC(C)=O	0	-	-	-	-	-	-
Cc1ccc(C(=O)CCC(=O)N2CCN(c3ccccc3O)CC2)cc1	0	0	0	0	0	0	0
Cc1ccc(S(=O)(=O)NCc2ccccc2)cc1C(=O)NC(C)c1ccc(S(N)(=O)=O)cc1 (centres undefined)	0	0	0	-	-	-	-
Nc1nc(N)c2[nH]cnc2n1	-	-	-	0	0	-	-
Cc1oc2c(cc(NS(=O)(=O)c3ccc(C(C)C)cc3)c3ccccc32)c1C(=O)O	0	0	0	0	0	-	-
CCc1nnc(NS(=O)(=O)c2ccc(NS(=O)(=O)c3ccccc3[N+](=O)[O-])cc2)s1	0	0	0	0	0	-	-
O=C(C1CCN(S(=O)(=O)c2ccccc2F)CC1)N1CCN(Cc2ccc3c(c2)OCO3)CC1	0	0	0	0	0	-	-
CCN1CCN(Cc2ccc(NC(=O)c3cc(NC(=O)c4ccc5n[nH]nc5c4)cc(OC)c3)cc2C(F)(F)F)CC1	0	0	0	0	0	-	-
Cc1cc(C)c(S(=O)(=O)N2C[C@H]3CON(C)[C@H]3C[C@H]2c2ccc(-n3ccnc3)cc2)c(C)c1	0	0	-	-	-	-	-
c1ccc(CN2CCC(N3CCC(N4CCCCCC4)CC3)CC2)cc1	-	-	0	0	0	-	-
O=C(NCC1CCN(C(=O)C(=O)c2cc3ccccc3o2)CC1)c1ccc2c(c1)OCCCO2	0	0	-	-	-	-	-
COc1ccc(-c2c(C(=O)c3ccccc3)[nH]c(N)c2C(=O)NCCc2c[nH]c3ccccc23)cc1	0	0	-	-	-	-	-
O=S(=O)(CC1NCc2cc(F)ccc21)NCCc1ccccc1 (centres undefined)	0	-	-	-	-	-	-
COc1ccccc1CNc1nc(NCc2ccccc2F)c2sccc2n1	-	-	82	-	-	94	76
O=C(Nc1ccc(OCC(F)(F)C(F)F)c(C(F)(F)F)c1)c1ccccc1O	0	0	99.3	0	0	98.3	75.5
COC(=O)C1=C(C)N(CC(C)C)C(=S)NC1c1ccc(-c2ccccc2)cc1 (centres undefined)	0	0	-	-	-	-	-
Cc1nc2ccccc2c2oc(C(=O)NCc3ccc4c(c3)OCO4)cc12	0	0	0	0	0	0	0
Nc1cc2c(cc1Cl)-c1ccc([N+](=O)[O-])cc1C2=NO	0	0	0	-	-	0	0
Cc1cc(C)c(C)c(S(=O)(=O)NCc2ccncc2)c1C	0	0	0	0	0	0	0
O=C(c1cc(-c2ccccn2)nc2c(Cl)cccc12)N1CCN(S(=O)(=O)c2ccccc2)CC1	0	0	0	0	0	-	-
Cn1c(=O)c2c(nc(NCc3ccco3)n2C/C=C/c2ccccc2)n(C)c1=O	0	0	0	0	0	87.6	0
SMILES	NR1D1 modulator	PG9 binder	NR2E3 ag-1	VLA-4 inh	NR2E3 ag-2	NR2E3 ag confirm	GAL4-VP16 luc
CCC1(CC)C(=O)C(C)(C)C(=O)OC1c1ccccn1 (centres undefined)	0	0	91.7	0	0	0	0
Cc1csc(SCC(=O)c2cc(C)n(Cc3cccs3)c2C)n1	0	0	0	0	0	0	0
CC(C)NC(=O)CSc1ccccc1C(=O)N1CCN(S(=O)(=O)Cc2ccccc2)CC1	0	0	0	-	-	-	-
Cc1ccc2c(CN(C)Cc3ccccc3)cc(=O)oc2c1C	0	0	0	0	0	-	-
CC(C)Nc1nc(NCCOc2ccccc2Cl)c2sc(-c3ccccc3)cc2n1	0	0	0	-	-	0	0
Cc1ccc(N2CCN(S(=O)(=O)c3c(C)nc4scc(C)n4c3=O)CC2)c(C)c1	0	0	0	0	0	0	0
Cc1ccc(S(=O)(=O)NCc2ccncc2)cc1C	0	0	0	0	0	92	76
COc1ccc(NC(=O)CSc2nc3sc(C)cc3c(=O)n2C)c(OC)c1	0	0	0	0	0	0	0
COC(=O)c1ccc(Cn2ccc3ccc(-c4ccc5ccn(Cc6ccc(OC)cc6)c5c4)cc32)cc1	0	-	-	-	-	-	-
N#Cc1ccc(Cn2ccc3ccc(-c4ccc5ccn(C(=O)C6CCC6)c5c4)cc32)cc1	0	-	-	-	-	-	-
